Assay results: ChEMBL document CHEMBL3046326, “Screening of dialkoxybenzenes and disubstituted cyclopentene derivatives against the cabbage looper, Trichoplusia ni, for the discovery of new feeding and oviposition deterrents” (J Agric Food Chem, 2007)

Key:
Trichoplusia ni [1] = assay: Toxicity against third-instar larval stage of Trichoplusia ni (cabbage looper) assessed as mortality at 0.25% measured after 24 hr by contact toxicity bioassay; type: functional
How it was run: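 Third-instar larvae were sprayed directly with test solution at 0.25% in filter-paper-lined Petri dishes. They were then moved to dishes holding a small piece of artificial diet. Mortality was scored 24 h after spraying. The test applied only to compounds giving >50% feeding deterrence at 50 µg/cm².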

Trichoplusia ni [2] = assay: Feeding deterrent activity against freshly molted third-instar larval stage of Trichoplusia ni (cabbage looper) after 3 to 5 hr by leaf disk choice bioassay; type: functional, organism-based
How it was run: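 Choice test: freshly molted third instar larvae, starved 4–5 h, offered two leaf disks, one painted on each side with 10 µL test solution and one with carrier solvent only. Twenty-five larvae per treatment. Ended when ~50% of the control disk was eaten (normally 3–5 h). Consumed areas measured. DC50 derived by linear regression of at least four concentrations (3.12–25 µg/cm²).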

Trichoplusia ni [3] = assay: Oviposition deterrent activity against adult female Trichoplusia ni (cabbage looper) moths introduced along with male moths into oviposition cage containing compound pretreated cabbage leaves assessed as eggs laying on the leaf disks at 0.25% after 48 hr by oviposition choice bioassay; type: functional
How it was run: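 Choice test with moths from larvae reared on normal diet from neonate to pupation. Pupae were sexed and held separately until emergence. Cabbage leaves were treated with test substance at 0.25% or left as control, and eggs per leaf were counted after 48 h. ODI = [(C − T)/(C + T)] × 100 from egg numbers on control and treated leaves.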

Trichoplusia ni [4] = assay: Feeding deterrent activity against freshly molted third-instar larval stage of Trichoplusia ni (cabbage looper), Trichoplusia ni at 50 ug/cm'2 after 3 to 5 hr by leaf disk choice bioassay; type: functional
How it was run: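 Leaf disk choice with freshly molted third instar larvae starved 4–5 h. One disk was painted on each side with 10 µL solution giving 50 µg/cm², the other with carrier solvent. Twenty-five larvae per treatment, stopped at ~50% control disk consumption (3–5 h). Deterrence = [(C − T)/(C + T)] × 100 from consumed areas; mean ± SE, Tukey's test p < 0.05.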

CCCOc1ccccc1OCCC(C)C
mortality (Trichoplusia ni [1]): 10% | DC50 (Trichoplusia ni [2]): 32.5 microg/cm2 | Activity (Trichoplusia ni [3]): 29.4% | Activity (Trichoplusia ni [4]): 66.9%

CCCOCC[C@@H]1CC=C[C@@H]1OCCC (racemic)
mortality (Trichoplusia ni [1]): 37.5% | DC50 (Trichoplusia ni [2]): 32.6 microg/cm2 | Activity (Trichoplusia ni [3]): 41.8% | Activity (Trichoplusia ni [4]): 66.7%

CCCCOCC[C@@H]1CC=C[C@@H]1OCCCC (racemic)
mortality (Trichoplusia ni [1]): 30% | DC50 (Trichoplusia ni [2]): 29.2 microg/cm2 | Activity (Trichoplusia ni [3]): 29.5% | Activity (Trichoplusia ni [4]): 76%

CC(C)CCOCC[C@@H]1CC=C[C@@H]1OCCC(C)C (racemic)
mortality (Trichoplusia ni [1]): 44.8% | DC50 (Trichoplusia ni [2]): 34.4 microg/cm2 | Activity (Trichoplusia ni [3]): 47% | Activity (Trichoplusia ni [4]): 58.6%

C=CCOc1ccccc1OCC=C [1,2-DIALLYLOXYBENZENE]
mortality (Trichoplusia ni [1]): 20% | DC50 (Trichoplusia ni [2]): 22.4 microg/cm2 | Activity (Trichoplusia ni [3]): 15% | Activity (Trichoplusia ni [4]): 70.4%

CCCCOc1ccccc1OCCCC [1,2-DIBUTOXYBENZENE]
mortality (Trichoplusia ni [1]): 10% | DC50 (Trichoplusia ni [2]): 43.8 microg/cm2 | Activity (Trichoplusia ni [3]): 19.6% | Activity (Trichoplusia ni [4]): 56.4%

CC(C)CCOc1ccccc1OCCC(C)C [1,2-DIISOPENTOXYBENZENE]
mortality (Trichoplusia ni [1]): 40% | DC50 (Trichoplusia ni [2]): 19.6 microg/cm2 | Activity (Trichoplusia ni [3]): 11.5% | Activity (Trichoplusia ni [4]): 69.9%

CCOc1cccc(OCC)c1 [1,3-DIETHOXYBENZENE]
mortality (Trichoplusia ni [1]): 36.7% | DC50 (Trichoplusia ni [2]): 28.7 microg/cm2 | Activity (Trichoplusia ni [3]): 3.4% | Activity (Trichoplusia ni [4]): 89.4%

CCCOc1cccc(OCCC)c1 [1,3-DIPROPOXYBENZENE]
mortality (Trichoplusia ni [1]): 76.7% | DC50 (Trichoplusia ni [2]): 26.8 microg/cm2 | Activity (Trichoplusia ni [3]): 33% | Activity (Trichoplusia ni [4]): 96.9%

C=CCOc1ccc(OCC=C)cc1 [1,4-DIALLYLOXYBENZENE]
mortality (Trichoplusia ni [1]): 16% | DC50 (Trichoplusia ni [2]): 23.9 microg/cm2 | Activity (Trichoplusia ni [3]): 14.1% | Activity (Trichoplusia ni [4]): 96.9%

CCCOc1ccc(OCCC)cc1 [1,4-DIPROPOXYBENZENE]
mortality (Trichoplusia ni [1]): 22.6% | DC50 (Trichoplusia ni [2]): 20.3 microg/cm2 | Activity (Trichoplusia ni [3]): 11.8% | Activity (Trichoplusia ni [4]): 96%

C=CCOc1ccccc1OCCCC [1-allyloxy-2-butoxybenzene]
mortality (Trichoplusia ni [1]): 23.3% | DC50 (Trichoplusia ni [2]): 30 microg/cm2 | Activity (Trichoplusia ni [3]): 66.7% | Activity (Trichoplusia ni [4]): 67.8%

C=CCOc1ccccc1OCC [1-allyloxy-2-ethoxybenzene]
mortality (Trichoplusia ni [1]): 23.3% | DC50 (Trichoplusia ni [2]): 30 microg/cm2 | Activity (Trichoplusia ni [3]): 66.7% | Activity (Trichoplusia ni [4]): 67.8%

C=CCOc1ccccc1OC [1-allyloxy-2-methoxybenzene]
mortality (Trichoplusia ni [1]): 23.3% | DC50 (Trichoplusia ni [2]): 30 microg/cm2 | Activity (Trichoplusia ni [3]): 66.7% | Activity (Trichoplusia ni [4]): 67.8%

C=CCOc1ccccc1OCCCCC [1-allyloxy-2-pentoxybenzene]
mortality (Trichoplusia ni [1]): 23.3% | DC50 (Trichoplusia ni [2]): 30 microg/cm2 | Activity (Trichoplusia ni [3]): 66.7% | Activity (Trichoplusia ni [4]): 67.8%

C=CCOc1ccccc1OCCC [1-allyloxy-2-propoxybenzene]
mortality (Trichoplusia ni [1]): 23.3% | DC50 (Trichoplusia ni [2]): 30 microg/cm2 | Activity (Trichoplusia ni [3]): 66.7% | Activity (Trichoplusia ni [4]): 67.8%

C=CCOc1ccc(OCCCC)cc1 [1-allyloxy-4-butoxybenzene]
mortality (Trichoplusia ni [1]): 10% | DC50 (Trichoplusia ni [2]): 22.6 microg/cm2 | Activity (Trichoplusia ni [3]): 16.8% | Activity (Trichoplusia ni [4]): 84%

C=CCOc1ccc(OCC)cc1 [1-allyloxy-4-ethoxybenzene]
mortality (Trichoplusia ni [1]): 10% | DC50 (Trichoplusia ni [2]): 27.9 microg/cm2 | Activity (Trichoplusia ni [3]): 5.4% | Activity (Trichoplusia ni [4]): 82.4%

C=CCOc1ccc(OCCC(C)C)cc1 [1-allyloxy-4-isopentoxybenzene]
mortality (Trichoplusia ni [1]): 7% | DC50 (Trichoplusia ni [2]): 15.7 microg/cm2 | Activity (Trichoplusia ni [3]): 18.8% | Activity (Trichoplusia ni [4]): 75.1%

C=CCOc1ccc(OC)cc1 [1-allyloxy-4-methoxybenzene]
mortality (Trichoplusia ni [1]): 10% | DC50 (Trichoplusia ni [2]): 27.9 microg/cm2 | Activity (Trichoplusia ni [3]): 5.4% | Activity (Trichoplusia ni [4]): 82.4%

C=CCOc1ccc(OCCC)cc1 [1-allyloxy-4-propoxybenzene]
mortality (Trichoplusia ni [1]): 10% | DC50 (Trichoplusia ni [2]): 27.9 microg/cm2 | Activity (Trichoplusia ni [3]): 5.4% | Activity (Trichoplusia ni [4]): 82.4%

CCCCCOc1ccccc1OCCCC [1-butoxy-2-pentoxybenzene]
mortality (Trichoplusia ni [1]): 6.7% | DC50 (Trichoplusia ni [2]): 16.8 microg/cm2 | Activity (Trichoplusia ni [3]): 28.7% | Activity (Trichoplusia ni [4]): 98%

CCCCOc1cccc(OCC)c1 [1-butyloxy-3-ethoxybenzene]
mortality (Trichoplusia ni [1]): 30% | DC50 (Trichoplusia ni [2]): 14.4 microg/cm2 | Activity (Trichoplusia ni [3]): 25.9% | Activity (Trichoplusia ni [4]): 84.1%

CCCCOc1cccc(OC)c1 [1-butyloxy-3-methoxybenzene]
mortality (Trichoplusia ni [1]): 30% | DC50 (Trichoplusia ni [2]): 14.4 microg/cm2 | Activity (Trichoplusia ni [3]): 25.9% | Activity (Trichoplusia ni [4]): 84.1%

CCCCCOc1cccc(OCCCC)c1 [1-butyloxy-3-pentoxybenzene]
mortality (Trichoplusia ni [1]): 30% | DC50 (Trichoplusia ni [2]): 14.4 microg/cm2 | Activity (Trichoplusia ni [3]): 25.9% | Activity (Trichoplusia ni [4]): 84.1%

CCCCOc1cccc(OCCC)c1 [1-butyloxy-3-propoxybenzene]
mortality (Trichoplusia ni [1]): 30% | DC50 (Trichoplusia ni [2]): 14.4 microg/cm2 | Activity (Trichoplusia ni [3]): 25.9% | Activity (Trichoplusia ni [4]): 84.1%

CCCCOc1ccc(OCC)cc1 [1-butyloxy-4-ethoxybenzene]
mortality (Trichoplusia ni [1]): 58.1% | DC50 (Trichoplusia ni [2]): 14.5 microg/cm2 | Activity (Trichoplusia ni [3]): 50.1% | Activity (Trichoplusia ni [4]): 83.4%

CCCCOc1ccc(OC)cc1 [1-butyloxy-4-methoxybenzene]
mortality (Trichoplusia ni [1]): 58.1% | DC50 (Trichoplusia ni [2]): 14.5 microg/cm2 | Activity (Trichoplusia ni [3]): 50.1% | Activity (Trichoplusia ni [4]): 83.4%

CCCCCOc1ccc(OCCCC)cc1 [1-butyloxy-4-pentoxybenzene]
mortality (Trichoplusia ni [1]): 58.1% | DC50 (Trichoplusia ni [2]): 14.5 microg/cm2 | Activity (Trichoplusia ni [3]): 50.1% | Activity (Trichoplusia ni [4]): 83.4%

CCCCOc1ccc(OCCC)cc1 [1-butyloxy-4-propoxybenzene]
mortality (Trichoplusia ni [1]): 58.1% | DC50 (Trichoplusia ni [2]): 14.5 microg/cm2 | Activity (Trichoplusia ni [3]): 50.1% | Activity (Trichoplusia ni [4]): 83.4%

CCCCOc1ccccc1OCC [1-ethoxy-2-butoxybenzene]
mortality (Trichoplusia ni [1]): 6.7% | DC50 (Trichoplusia ni [2]): 24.1 microg/cm2 | Activity (Trichoplusia ni [3]): 28.7% | Activity (Trichoplusia ni [4]): 71%

CCCCCOc1ccccc1OCC [1-ethoxy-2-pentoxybenzene]
mortality (Trichoplusia ni [1]): 6.7% | DC50 (Trichoplusia ni [2]): 24.1 microg/cm2 | Activity (Trichoplusia ni [3]): 28.7% | Activity (Trichoplusia ni [4]): 71%

CCCOc1ccccc1OCC [1-ethoxy-2-propoxybenzene]
mortality (Trichoplusia ni [1]): 6.7% | DC50 (Trichoplusia ni [2]): 24.1 microg/cm2 | Activity (Trichoplusia ni [3]): 28.7% | Activity (Trichoplusia ni [4]): 71%

CCCCCOc1cccc(OCC)c1 [1-ethoxy-3-pentoxybenzene]
mortality (Trichoplusia ni [1]): 20% | DC50 (Trichoplusia ni [2]): 26.5 microg/cm2 | Activity (Trichoplusia ni [3]): 14.3% | Activity (Trichoplusia ni [4]): 69.8%

CCCOc1cccc(OCC)c1 [1-ethoxy-3-propoxybenzene]
mortality (Trichoplusia ni [1]): 20% | DC50 (Trichoplusia ni [2]): 26.5 microg/cm2 | Activity (Trichoplusia ni [3]): 14.3% | Activity (Trichoplusia ni [4]): 69.8%

CCCCOc1ccccc1OCCC(C)C [1-isopentoxy-2-butoxybenzene]
mortality (Trichoplusia ni [1]): 10% | DC50 (Trichoplusia ni [2]): 32.5 microg/cm2 | Activity (Trichoplusia ni [3]): 29.4% | Activity (Trichoplusia ni [4]): 66.9%
